The record followed here is BindingDB's records for doi:10.1021/jm048999e (2005).

In the experiment the target is T1, 5-hydroxytryptamine receptor 1A (Rattus norvegicus, UniProt P19327).
T1 sequence (P19327 whole entry): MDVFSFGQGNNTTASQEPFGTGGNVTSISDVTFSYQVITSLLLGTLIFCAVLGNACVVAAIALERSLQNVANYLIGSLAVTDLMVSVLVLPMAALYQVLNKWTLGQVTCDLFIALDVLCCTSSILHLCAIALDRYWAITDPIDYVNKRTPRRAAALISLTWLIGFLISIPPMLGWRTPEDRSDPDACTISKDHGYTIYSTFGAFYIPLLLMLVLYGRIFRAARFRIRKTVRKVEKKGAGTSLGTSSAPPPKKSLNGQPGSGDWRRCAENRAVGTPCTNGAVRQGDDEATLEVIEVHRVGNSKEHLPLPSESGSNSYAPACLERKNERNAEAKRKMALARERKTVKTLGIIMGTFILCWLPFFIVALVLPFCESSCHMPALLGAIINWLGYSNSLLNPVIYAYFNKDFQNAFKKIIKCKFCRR
In words: In vitro inhibition of [3H]8-OH-DPAT binding to 5-hydroxytryptamine 1A receptor in rat cerebral cortex membranes. Put shortly:
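Rat cerebral cortex membranes (about 1 mg protein) incubated 15 min at 37 °C with 0.6 nM [3H]-8-OH-DPAT in 50 mM Tris-HCl, pH 7.4, containing 10 nM clonidine and 30 nM prazosin. Nonspecific binding with 10 µM 5-HT. Compounds screened at 10^-6 M; curves run if displacement exceeded 55%. Filtration, scintillation counting, triplicates, 2-4 experiments; Ki by Cheng-Prusoff.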

As a reminder, the Ki is the equilibrium dissociation constant of an inhibitor or competing ligand from its target. Read a high Ki as lower affinity.

Take `O=c1n(CN2CCN(c3cccc4ccccc34)CC2)c(O)c2n1CCC2` [2-(4-Naphthalen-1-yl-piperazin-1-ylmethyl)-tetrahydro-pyrrolo[1,2-c]imidazole-1,3-dione]: the affinity, expressed as Ki, was 10.4 nM.
